Source: ChEMBL document CHEMBL1143665, “Novel acyclic enediynes inhibit Cyclin A and Cdc25C expression and induce apoptosis phenomenon to show potent antitumor proliferation” (2007)

Assays:
Assay type in all cases: functional
SF-295 = experiment: Cytotoxicity against human SF295 cells
K562 [1] = experiment: Cytotoxicity against human K562 cells
DU-145 = experiment: Cytotoxicity against human DU145 cells
SR = experiment: Cytotoxicity against human SR cells
HCT-15 = experiment: Cytotoxicity against human HCT15 cells
LOX IMVI = experiment: Cytotoxicity against human LOX IMVI cells
OVCAR-3 = experiment: Cytotoxicity against human OVCAR-3 cells
MDA-MB-435 = experiment: Cytotoxicity against human MDA-MB-435 cells
K562 [2] = experiment: Cell cycle arrest in human K562 cells by accumulation at G0/G1 phase cell at 50 uM after 24 hrs relative to control
How it was run: (§1)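 K-562 cells (RPMI 1640, 10% fetal calf serum, 37 °C, 5% CO2) exposed 24 h, pelleted, fixed in ice-cold 70% ethanol 30 min, RNase A (1 mg/ml) 37 °C 30 min, propidium iodide stain 30 min at room temperature in the dark; DNA content of 10,000 events by flow cytometry; phase and sub-G1 percentages compared with untreated control.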

K562 [3] = experiment: Cell cycle arrest in human K562 cells by accumulation at S phase cell at 50 uM after 24 hrs relative to control; how it was run: as §1
K562 [4] = experiment: Cell cycle arrest in human K562 cells by accumulation at G2/M phase cell at 50 uM after 24 hrs relative to control; how it was run: as §1
K562 [5] = experiment: Induction of apoptosis in human K562 cells assessed as accumulation at subG1 phase at 50 uM after 24 hrs relative to control; how it was run: as §1

Row | Compound | GI50 (SF-295) [µM] | GI50 (K562 [1]) [µM] | GI50 (DU-145) [µM] | GI50 (SR) [µM] | GI50 (HCT-15) [µM] | GI50 (LOX IMVI) [µM] | GI50 (OVCAR-3) [µM] | GI50 (MDA-MB-435) [µM] | Activity (K562 [2]) [%] | Activity (K562 [3]) [%] | Activity (K562 [4]) [%] | Activity (K562 [5]) [%]
1 | OCCCCC#Cc1ccccc1C#Cc1ccccn1 | 21.8 | 29 | 9.8 | 25.5 | 29.8 | 27.7 | 26.1 | 25.1 | 30.4 | 52.6 | 17 | 4.4
2 | OCCCCC#Cc1ccccc1C#Cc1ccc(C(F)(F)F)cc1 | 19.1 | 18.2 | 15.8 | 0.6 | 12.5 | 17.1 | 17.8 | 16.3 | 36.9 | 38.3 | 24.8 | 5.36
3 | OCCCCC#Cc1ccccc1C#Cc1cccc(C(F)(F)F)c1 | 16.5 | 22.5 | 15.3 | 18.3 | 16.3 | 17.5 | 16.8 | 16.9 | 30.6 | 40 | 29.4 | 3.84
4 | COc1cccc(C#Cc2ccccc2C#CCCCCO)c1 | 7.9 | 1.8 | 4.1 | 1.9 | 3.6 | 6.3 | 10.7 | 1.9 | 3.4 | 11.9 | 84.6 | 10.81
5 | CSc1ccccc1C#Cc1ccccc1C#CCCCCO | 1.5 | 6.1 | 4.7 | 3.5 | 3.8 | 5.8 | 14.7 | 3.9 | 19.8 | 24.6 | 55.7 | 9.23
6 | N#Cc1ccc(C#Cc2ccccc2C#CCCCCO)cc1 | 21.5 | 21.7 | 16 |  | 15.6 | 18.3 | 19.9 | 18.9 | 51.2 | 38 | 10.8 | 5.65
7 | COc1ccccc1C#Cc1ccccc1C#CCCCCO | 22.1 | 15.5 | 14.3 | 1 | 19.9 | 17.9 | 19.8 | 20.2 | 30.9 | 41.5 | 27.6 | 8.08
